ChEMBL document CHEMBL4673221, “Furanoflavones pongapin and lanceolatin B blocks the cell cycle and induce senescence in CYP1A1-overexpressing breast cancer cells” (Bioorg Med Chem, 2018)

How the values were obtained:
Cytochrome P450 2B6 = target: T1, Cytochrome P450 2B6 (Homo sapiens, UniProt P20813); assay: Inhibition of human CYP2B6 expressed in Sacchrosomes by fluorescence based assay; format: ADME
T1 sequence (P20813 whole entry): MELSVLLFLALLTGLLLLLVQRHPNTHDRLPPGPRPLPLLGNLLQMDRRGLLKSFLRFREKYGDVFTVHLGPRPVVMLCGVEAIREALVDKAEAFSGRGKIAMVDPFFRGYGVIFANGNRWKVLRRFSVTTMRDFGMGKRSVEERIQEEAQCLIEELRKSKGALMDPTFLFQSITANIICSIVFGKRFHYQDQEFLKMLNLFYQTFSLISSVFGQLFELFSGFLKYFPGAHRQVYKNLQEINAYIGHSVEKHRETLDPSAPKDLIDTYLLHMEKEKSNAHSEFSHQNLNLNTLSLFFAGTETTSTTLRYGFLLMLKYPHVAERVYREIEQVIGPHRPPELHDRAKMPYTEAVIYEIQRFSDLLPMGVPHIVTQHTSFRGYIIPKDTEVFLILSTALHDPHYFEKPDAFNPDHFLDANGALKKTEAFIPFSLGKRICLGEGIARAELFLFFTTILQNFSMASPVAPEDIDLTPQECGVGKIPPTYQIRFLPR

Cytochrome P450 1B1 [1] = target: T2, Cytochrome P450 1B1 (Homo sapiens, UniProt Q16678); assay: Inhibition of human CYP1B1 expressed in sacchrosomes using 7-ethoxyresorufin as substrate by fluorescence based assay; format: ADME
T2 sequence (Q16678 whole entry): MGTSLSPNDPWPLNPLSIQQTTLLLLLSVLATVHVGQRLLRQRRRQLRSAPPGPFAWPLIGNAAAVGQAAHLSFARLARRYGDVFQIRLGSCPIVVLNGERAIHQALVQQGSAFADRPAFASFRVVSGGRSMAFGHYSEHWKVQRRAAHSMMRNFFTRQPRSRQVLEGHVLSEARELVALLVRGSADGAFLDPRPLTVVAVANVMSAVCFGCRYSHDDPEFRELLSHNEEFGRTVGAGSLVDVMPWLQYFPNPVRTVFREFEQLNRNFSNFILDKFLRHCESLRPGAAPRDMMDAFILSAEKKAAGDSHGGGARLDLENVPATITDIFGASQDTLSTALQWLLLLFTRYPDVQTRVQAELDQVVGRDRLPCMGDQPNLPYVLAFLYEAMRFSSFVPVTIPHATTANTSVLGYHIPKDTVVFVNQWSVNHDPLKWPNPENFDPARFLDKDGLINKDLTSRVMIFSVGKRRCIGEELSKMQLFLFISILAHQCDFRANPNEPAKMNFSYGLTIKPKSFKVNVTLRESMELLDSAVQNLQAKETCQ
Procedure, shortened: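 Enzymes were microsomal preparations isolated from recombinant baker's yeast (Sacchrosomes). Compounds were screened at 10 μM for percent inhibition, and IC50 values were also determined. Values are mean ± SD of three independent experiments. Alpha-naphthoflavone served as the positive control.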

MCF7 [2] = assay: Induction of cell cycle arrest in human MCF7 over expressing CYP1A cells assessed as accumulation at G2/M phase incubated for 24 hrs by PI staining based flow cytometric analysis (reference value: 22.6%); format: functional
Cytochrome P450 2E1 = Cytochrome P450 2E1 (Homo sapiens, UniProt P05181); assay: Inhibition of human CYP2E1 expressed in Sacchrosomes by fluorescence based assay; format: ADME
Cytochrome P450 1B1 [3] = target: T2, Cytochrome P450 1B1; assay: Inhibition of human CYP1B1 expressed in human HEK293 cells using 7-ethoxyresorufin as substrate preincubated for 30 mins followed by substrate additon and measured after 60 mins by fluorescence based assay; format: ADME, cell-based
Procedure, shortened: (§1)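 The assay used live recombinant human HEK293 cells grown in suspension, each cell line expressing a single CYP (CYP1A1 or CYP1B1). Percent inhibition was read at 10 μM, and IC50 values were determined. Values are mean ± SD of three independent experiments. Alpha-naphthoflavone served as the reference inhibitor.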

Cytochrome P450 1A2 = target: T3, Cytochrome P450 1A2 (Homo sapiens, UniProt P05177); assay: Inhibition of human CYP1A2 expressed in Sacchrosomes using 3-cyano-7-ethoxycoumarin as substrate by fluorescence based assay; format: ADME
T3 sequence (P05177 whole entry): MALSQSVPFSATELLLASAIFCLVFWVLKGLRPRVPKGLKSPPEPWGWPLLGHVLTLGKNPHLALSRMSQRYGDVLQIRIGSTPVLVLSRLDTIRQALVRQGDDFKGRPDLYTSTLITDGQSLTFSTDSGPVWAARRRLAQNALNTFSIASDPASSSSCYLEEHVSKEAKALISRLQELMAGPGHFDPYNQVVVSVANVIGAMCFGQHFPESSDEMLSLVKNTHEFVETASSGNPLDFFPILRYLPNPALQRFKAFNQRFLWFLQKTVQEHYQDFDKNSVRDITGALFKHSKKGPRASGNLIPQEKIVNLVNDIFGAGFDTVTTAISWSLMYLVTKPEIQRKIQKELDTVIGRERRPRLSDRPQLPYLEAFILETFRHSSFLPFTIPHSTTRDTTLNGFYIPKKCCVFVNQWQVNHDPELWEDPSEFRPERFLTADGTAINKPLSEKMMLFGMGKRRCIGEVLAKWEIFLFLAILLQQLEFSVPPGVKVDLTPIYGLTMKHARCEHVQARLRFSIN

Cytochrome P450 1A1 = target: T4, Cytochrome P450 1A1 (Homo sapiens, UniProt P04798); assay: Inhibition of human CYP1A1 expressed in human HEK293 cells using 7-ethoxyresorufin as substrate preincubated for 30 mins followed by substrate additon and measured after 60 mins by fluorescence based assay; format: cell-based; procedure, shortened: as §1
T4 sequence (P04798 whole entry): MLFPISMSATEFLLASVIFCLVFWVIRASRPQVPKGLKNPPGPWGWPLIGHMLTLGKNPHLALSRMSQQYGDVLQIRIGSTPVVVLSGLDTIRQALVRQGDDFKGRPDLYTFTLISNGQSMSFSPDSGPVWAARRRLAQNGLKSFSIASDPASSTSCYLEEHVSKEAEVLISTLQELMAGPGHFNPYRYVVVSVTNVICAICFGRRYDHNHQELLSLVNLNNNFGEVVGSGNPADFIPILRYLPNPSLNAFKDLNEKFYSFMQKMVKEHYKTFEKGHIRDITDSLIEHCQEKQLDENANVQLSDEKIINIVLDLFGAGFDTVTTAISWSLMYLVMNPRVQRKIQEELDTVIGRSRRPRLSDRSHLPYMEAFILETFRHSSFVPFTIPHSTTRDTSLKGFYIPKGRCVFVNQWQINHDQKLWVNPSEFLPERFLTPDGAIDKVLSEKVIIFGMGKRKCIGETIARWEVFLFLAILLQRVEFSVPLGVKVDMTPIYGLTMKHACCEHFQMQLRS

Cytochrome P450 3A4 = Cytochrome P450 3A4 (Homo sapiens, UniProt P08684); assay: Inhibition of human CYP3A4 expressed in Sacchrosomes using dibenzylfluorescein as substrate by fluorescence based assay; format: ADME
Cytochrome P450 2D6 = Cytochrome P450 2D6 (Homo sapiens, UniProt P10635); assay: Inhibition of human CYP2D6 expressed in Sacchrosomes using 7-ethoxy-methyloxy-3-cyanocoumarin as substrate by fluorescence based assay; format: ADME
MCF7 [4] = assay: Antiproliferative activity against human MCF-7 cells overexpressing CYP1A1 assessed as reduction in cell viability; format: functional, cell-based
Procedure, shortened: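 MCF-7 cells transfected with pcDNA3.1/CYP1A1 and selected in G418 (1 mg/mL, then […]) to give the stable MCF7-1A1 line. CYP1A1 expression was confirmed by Western blot and 7-ethoxyresorufin enzyme assay. The line was subcloned repeatedly. The reported value is the EC50 for inhibition of proliferation.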

Cytochrome P450 3A4, sequence (P08684 whole entry): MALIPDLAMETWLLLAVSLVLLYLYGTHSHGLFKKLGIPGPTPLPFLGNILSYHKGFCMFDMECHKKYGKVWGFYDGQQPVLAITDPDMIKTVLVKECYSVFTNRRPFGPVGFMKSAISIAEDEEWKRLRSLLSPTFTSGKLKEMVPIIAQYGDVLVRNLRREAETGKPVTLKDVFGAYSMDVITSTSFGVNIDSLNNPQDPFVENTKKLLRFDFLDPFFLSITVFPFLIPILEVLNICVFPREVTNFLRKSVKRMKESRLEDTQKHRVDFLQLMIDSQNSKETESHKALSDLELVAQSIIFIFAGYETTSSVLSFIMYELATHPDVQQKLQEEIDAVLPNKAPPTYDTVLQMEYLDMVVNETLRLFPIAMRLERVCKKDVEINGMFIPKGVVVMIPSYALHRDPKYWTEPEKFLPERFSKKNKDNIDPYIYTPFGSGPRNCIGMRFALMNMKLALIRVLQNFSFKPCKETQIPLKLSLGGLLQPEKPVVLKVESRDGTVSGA
Cytochrome P450 2E1, sequence (P05181 whole entry): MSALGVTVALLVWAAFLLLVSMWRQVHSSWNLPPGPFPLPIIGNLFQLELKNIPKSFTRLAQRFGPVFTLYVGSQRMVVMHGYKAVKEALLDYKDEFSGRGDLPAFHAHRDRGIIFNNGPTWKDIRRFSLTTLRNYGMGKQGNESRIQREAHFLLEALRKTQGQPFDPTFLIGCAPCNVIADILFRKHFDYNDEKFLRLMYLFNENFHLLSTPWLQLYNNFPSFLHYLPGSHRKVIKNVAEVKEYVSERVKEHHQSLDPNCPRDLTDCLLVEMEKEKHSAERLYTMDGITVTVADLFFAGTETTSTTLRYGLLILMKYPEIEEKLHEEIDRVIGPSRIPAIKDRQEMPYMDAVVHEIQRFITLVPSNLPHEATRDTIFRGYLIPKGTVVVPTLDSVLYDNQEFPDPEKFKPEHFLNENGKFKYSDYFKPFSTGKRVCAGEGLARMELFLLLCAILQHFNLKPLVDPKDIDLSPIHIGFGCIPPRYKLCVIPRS
Cytochrome P450 2D6, sequence (P10635 whole entry): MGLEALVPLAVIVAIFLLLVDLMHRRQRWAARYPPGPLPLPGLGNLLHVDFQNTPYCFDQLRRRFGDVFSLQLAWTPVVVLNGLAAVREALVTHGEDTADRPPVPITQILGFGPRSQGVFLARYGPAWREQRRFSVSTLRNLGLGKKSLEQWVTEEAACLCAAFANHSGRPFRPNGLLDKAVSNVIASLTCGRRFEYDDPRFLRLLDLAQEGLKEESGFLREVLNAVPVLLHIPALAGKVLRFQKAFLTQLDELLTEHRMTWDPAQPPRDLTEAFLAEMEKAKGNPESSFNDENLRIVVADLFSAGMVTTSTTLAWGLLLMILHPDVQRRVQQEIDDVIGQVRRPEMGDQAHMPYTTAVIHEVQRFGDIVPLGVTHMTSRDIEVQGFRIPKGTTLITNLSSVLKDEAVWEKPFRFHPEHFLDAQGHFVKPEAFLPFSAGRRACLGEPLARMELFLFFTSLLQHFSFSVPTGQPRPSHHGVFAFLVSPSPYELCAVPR

| Structure (SMILES) | IC50 (Cytochrome P450 2B6) [nM] | IC50 (Cytochrome P450 1B1 [1]) [nM] | Activity (MCF7 [2]) [%] | IC50 (Cytochrome P450 2E1) [nM] | IC50 (Cytochrome P450 1B1 [3]) [nM] | IC50 (Cytochrome P450 1A2) [nM] | IC50 (Cytochrome P450 1A1) [nM] | IC50 (Cytochrome P450 3A4) [nM] | IC50 (Cytochrome P450 2D6) [nM] | EC50 (MCF7 [4]) [nM] |
| --- | --- | --- | --- | --- | --- | --- | --- | --- | --- | --- |
| O=c1cc(-c2ccccc2)oc2c1ccc1occc12 [LANCEOLATIN B] | > 20000 | 290 | 9.2 | > 20000 | 390 | 187 | 20 | > 20000 | > 20000 | 700 |
| COc1c(-c2ccc3c(c2)OCO3)oc2c(ccc3occc32)c1=O [PONGAPIN] | > 20000 | 950 | 8.3 | > 20000 | 1060 | 2500 | 20 | > 20000 | > 20000 | 600 |
